In the RNAGym collection of RNA variant scans (doi:10.1126/science.aae0568):
This sample holds only a part of the variants without activity.

B1: tRNA (parent)
chain: GUUCCGUUGGCGUAAUGGUAACGCGUCUCCCUCCUAAGGAGAAGACUGCGGGUUCGAGUCCCGUACGGAACG

Variants of: B1
Assay: yeast fitness relative to wild type (ratio to wild type); higher = fitter; tRNA-Arg(CCU), competitive growth, 37 C, YPD
Outline: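 A pool of Saccharomyces cerevisiae strains, each with a tRNA-Arg(CCU) gene variant at the native genomic locus, was competed in YPD at 37°C for 24 hours across six parallel replicates. The variants had been chemically synthesised at a 3% per-site mutation rate over 69 sites, and gene amplicons before and after competition were read by 100-nucleotide paired-end sequencing. Darwinian fitness relative to wild type rested on changes in genotype frequencies. Genotypes required ≥ 100 starting reads, and estimates < 0.5 were set to 0.5.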

Q: Which yeast fitness does the source give for U2G C30U C46A here?
A: Its yeast fitness is 0.692.

Q: Which yeast fitness does the source give for U2G A21U A36U A45U A65U A70U here?
A: The yeast fitness was ≤ 0.5.

Q: With U2C A14G G18A A70C as the variant, how does the yeast fitness read?
A: Its yeast fitness is ≤ 0.5.

Q: With U2G A15U A20C U26A C30G U35A G38C U64A as the variant, how does the yeast fitness read?
A: The yeast fitness was ≤ 0.5.

Q: Which yeast fitness does the source give for U2C G51U U54A A70U here?
A: The yeast fitness was ≤ 0.5.

Q: With U2C G12A A15G C29G C33G G41C C66U as the variant, how does the yeast fitness read?
A: Its yeast fitness is ≤ 0.5.

Q: Which yeast fitness does the source give for U2C U3C here?
A: Its yeast fitness is 0.885.

Q: For U2C C11A C31U C33U A42C C61U, which yeast fitness is on record?
A: The yeast fitness was ≤ 0.5.

Q: With U2G C22A G25C C33U A69C as the variant, how does the yeast fitness read?
A: Its yeast fitness is ≤ 0.5.

Q: Which yeast fitness does the source give for U2A U7G here?
A: Its yeast fitness is 0.847.

Q: Which yeast fitness does the source give for U2C U47A C55G here?
A: The yeast fitness was ≤ 0.5.

Q: Which yeast fitness does the source give for U2G G9C G12A U32C A42C C46A A65U here?
A: Its yeast fitness is ≤ 0.5.

Q: Which yeast fitness does the source give for U2G C11G here?
A: Its yeast fitness is 0.703.

Q: Which yeast fitness does the source give for U2C G9A C31A C49A U59A C61G here?
A: Its yeast fitness is ≤ 0.5.

Q: Which yeast fitness does the source give for U2C G58C here?
A: Its yeast fitness is 1.05.

Q: For U2C C5G C33G C60A G67C, which yeast fitness is on record?
A: The yeast fitness was ≤ 0.5.

Q: For U2C U19A U26C A45C G52C A70G, which yeast fitness is on record?
A: The yeast fitness was ≤ 0.5.

Q: With U2C U16A U32A A37U C62A as the variant, how does the yeast fitness read?
A: The yeast fitness was ≤ 0.5.

Q: With U2G A15G U26C C34U as the variant, how does the yeast fitness read?
A: The yeast fitness was 0.611.

Q: With U2C C5A C11A A40G as the variant, how does the yeast fitness read?
A: The yeast fitness was ≤ 0.5.

Q: With U2A U32C A36G as the variant, how does the yeast fitness read?
A: Its yeast fitness is 0.736.

Q: With U2A G12C A36C as the variant, how does the yeast fitness read?
A: The yeast fitness was ≤ 0.5.

Q: For U2G C31U G48C G67C, which yeast fitness is on record?
A: Its yeast fitness is 0.702.

Q: With U2C G12C as the variant, how does the yeast fitness read?
A: The yeast fitness was 0.831.

Q: With U2C U26C as the variant, how does the yeast fitness read?
A: Its yeast fitness is 0.947.

Q: Which yeast fitness does the source give for U2A U8C G12A A42U here?
A: Its yeast fitness is ≤ 0.5.

Q: Which yeast fitness does the source give for U2C G12C A40C G67A here?
A: The yeast fitness was ≤ 0.5.

Q: With U2A U3A U26A G51A as the variant, how does the yeast fitness read?
A: Its yeast fitness is ≤ 0.5.

Q: For U2A G6C G68C, which yeast fitness is on record?
A: The yeast fitness was ≤ 0.5.

Q: Which yeast fitness does the source give for U2C C11A C22G U53G here?
A: Its yeast fitness is ≤ 0.5.

Q: With U2A C31A U47C A69U as the variant, how does the yeast fitness read?
A: The yeast fitness was ≤ 0.5.

Q: With U2C C46U as the variant, how does the yeast fitness read?
A: Its yeast fitness is 0.959.

Q: For U2G A45C, which yeast fitness is on record?
A: Its yeast fitness is 0.766.

Q: For U2C U13C G41A C60G C61G C62U, which yeast fitness is on record?
A: Its yeast fitness is 0.596.

Q: With U2C A20C C27U as the variant, how does the yeast fitness read?
A: Its yeast fitness is 0.838.

Q: For U2A U32A, which yeast fitness is on record?
A: Its yeast fitness is 0.72.

Q: With U2C C46G A65C as the variant, how does the yeast fitness read?
A: Its yeast fitness is 0.678.

Q: For U2A C49A C61G, which yeast fitness is on record?
A: Its yeast fitness is 0.505.

Q: With U2C U26C C46U as the variant, how does the yeast fitness read?
A: Its yeast fitness is 0.683.

Q: For U2G A57U G67C, which yeast fitness is on record?
A: Its yeast fitness is ≤ 0.5.

Q: Which yeast fitness does the source give for U2C G6A A20U C30U A36U C49A here?
A: Its yeast fitness is ≤ 0.5.

Q: For U2A C61U A70C, which yeast fitness is on record?
A: Its yeast fitness is 0.585.

Q: Which yeast fitness does the source give for U2C U16C C22A C29A G51C here?
A: The yeast fitness was ≤ 0.5.

Q: With U2C A14G A36C U47A C61A as the variant, how does the yeast fitness read?
A: The yeast fitness was ≤ 0.5.

Q: For U2C U19C A37G C49A, which yeast fitness is on record?
A: The yeast fitness was ≤ 0.5.

Q: For U2C A14G C29A C33G, which yeast fitness is on record?
A: Its yeast fitness is 0.565.

Q: For U2G C4U A20C C30G, which yeast fitness is on record?
A: Its yeast fitness is ≤ 0.5.

Q: For U2C C4U C34A G58A, which yeast fitness is on record?
A: Its yeast fitness is ≤ 0.5.

Q: Which yeast fitness does the source give for U2G C33A C49G U64C G67C here?
A: Its yeast fitness is ≤ 0.5.

Q: With U2G A14G C27G G52C as the variant, how does the yeast fitness read?
A: Its yeast fitness is ≤ 0.5.

Q: Which yeast fitness does the source give for U2C C30U C31A A40U C49A here?
A: Its yeast fitness is ≤ 0.5.

Q: For U2G C4U G23C, which yeast fitness is on record?
A: Its yeast fitness is 0.567.

Q: For U2G C11G A20U C24G C60G G68C, which yeast fitness is on record?
A: The yeast fitness was 0.518.

Q: Which yeast fitness does the source give for U2C C66A here?
A: Its yeast fitness is 0.611.

Q: With U2C U54A A70U as the variant, how does the yeast fitness read?
A: The yeast fitness was 0.555.

Q: Which yeast fitness does the source give for U2C A20G A42U here?
A: The yeast fitness was 0.642.

Q: Which yeast fitness does the source give for U2G C22U U32C A43C G50C here?
A: The yeast fitness was ≤ 0.5.

Q: For U2G A21C C22G A45U G63C, which yeast fitness is on record?
A: The yeast fitness was ≤ 0.5.

Q: For U2A U28C G41C C66A, which yeast fitness is on record?
A: The yeast fitness was ≤ 0.5.

Q: With U2A U8A U47A A69U as the variant, how does the yeast fitness read?
A: The yeast fitness was ≤ 0.5.

Q: Which yeast fitness does the source give for U2C C55U here?
A: The yeast fitness was 0.792.

Q: Which yeast fitness does the source give for U2A G17C C22G A40C here?
A: Its yeast fitness is ≤ 0.5.

Q: For U2G C62U, which yeast fitness is on record?
A: The yeast fitness was 0.863.

Q: Which yeast fitness does the source give for U2G C24A C31G here?
A: Its yeast fitness is ≤ 0.5.

Q: With U2G A15G G17A U28A C29U A45C A69C as the variant, how does the yeast fitness read?
A: Its yeast fitness is ≤ 0.5.

Q: For U2C U3A C24A C27U G56C C66U, which yeast fitness is on record?
A: The yeast fitness was 0.562.

Q: Which yeast fitness does the source give for U2G G10C A45U C46U U47C U64C here?
A: The yeast fitness was ≤ 0.5.

Q: Which yeast fitness does the source give for U2C G52C U59G here?
A: The yeast fitness was ≤ 0.5.

Q: With U2G C4G C11A as the variant, how does the yeast fitness read?
A: The yeast fitness was ≤ 0.5.

Q: With U2G G6A G12A C27U A36U C60G as the variant, how does the yeast fitness read?
A: The yeast fitness was ≤ 0.5.

Q: With U2G G6A U13G C49U G56A A70G as the variant, how does the yeast fitness read?
A: Its yeast fitness is ≤ 0.5.

Q: Which yeast fitness does the source give for U2A U32A U64A A65U here?
A: The yeast fitness was 0.581.

Q: Which yeast fitness does the source give for U2G C33U C34G U59A here?
A: Its yeast fitness is ≤ 0.5.

Q: Which yeast fitness does the source give for U2G C29G C49G here?
A: The yeast fitness was ≤ 0.5.

Q: For U2C U7A A37G A42U G48C C55U C66G, which yeast fitness is on record?
A: Its yeast fitness is ≤ 0.5.

Q: Which yeast fitness does the source give for U2C C27G U28A A43U A70G here?
A: Its yeast fitness is ≤ 0.5.

Q: With U2G G25C C27G C34U U35A G38A U59A as the variant, how does the yeast fitness read?
A: The yeast fitness was ≤ 0.5.

Q: For U2C G50C, which yeast fitness is on record?
A: The yeast fitness was 0.733.

Q: For U2C G50U, which yeast fitness is on record?
A: Its yeast fitness is 0.825.

Q: With U2C G25A A37G A70C as the variant, how does the yeast fitness read?
A: Its yeast fitness is ≤ 0.5.

Q: With U2C C24G C29U A69C as the variant, how does the yeast fitness read?
A: Its yeast fitness is ≤ 0.5.

Q: With U2G C31A G56U G67A as the variant, how does the yeast fitness read?
A: Its yeast fitness is ≤ 0.5.

Q: With U2C U35A as the variant, how does the yeast fitness read?
A: The yeast fitness was 0.62.

Q: Which yeast fitness does the source give for U2C A15U here?
A: Its yeast fitness is 0.653.
